From ChEMBL document CHEMBL3763084, “Design and synthesis of substituted pyrido[3,2-d]-1,2,3-triazines as potential Pim-1 inhibitors” (Bioorg Med Chem Lett, 2016)
Active and inactive are the calls of the source. No cut-off for these calls is given here.

What was measured:
[1] = target: T1, Serine/threonine-protein kinase pim-1 (Homo sapiens, UniProt P11309); test: Inhibition of Pim 1 (unknown origin) after 50 mins by HTRF method
[2] = Antiproliferative activity against human PC3 cells after 96 hrs by MTT assay; format: functional, cell-based; conditions: PC-3, 96 h
LNCaP = test: Antiproliferative activity against human LNCAP cells after 96 hrs by MTT assay; format: functional, cell-based
[3] = target: T1, Serine/threonine-protein kinase pim-1; test: Inhibition of Pim1 in human PC3 cells assessed as decrease in c-Myc level at 5 to 20 uM after 24 hrs by western blot analysis; format: cell-based; conditions: PC-3
Outline: (§1)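 PC-3 cells were exposed for 24 h to the test compound at 0, 5, 10 or 20 μM, with DMSO as the negative control and a reference Pim-1 inhibitor at 10 μM. Lysates were analysed by western blot for BAD phospho-Ser112, 4E-BP1 phospho-Thr37/46, c-Myc and total Pim-1.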

PC-3 = test: Effect on PIM1 expression in human PC3 cells at 5 to 20 uM after 24 hrs by western blot analysis; format: functional, cell-based; outline: as §1
[4] = target: T1, Serine/threonine-protein kinase pim-1; test: Inhibition of Pim1 in human PC3 cells assessed as decrease in BAD phosphorylation at Ser112 residue after 24 hrs by western blot analysis; format: cell-based; conditions: PC-3; outline: as §1
[5] = target: T1, Serine/threonine-protein kinase pim-1; test: Inhibition of Pim1 in human PC3 cells assessed as decrease in 4E-BP1 phosphorylation at Thr37/46 residue after 24 hrs by western blot analysis; format: cell-based; conditions: PC-3; outline: as §1
[6] = target: T1, Serine/threonine-protein kinase pim-1; conditions: PC-3, 10 uM
[7] = target: T1, Serine/threonine-protein kinase pim-1; conditions: PC-3, 10 uM; remark: listed apart in the source
[8] = target: T1, Serine/threonine-protein kinase pim-1; conditions: PC-3, 10 uM; remark: listed apart in the source

Row | Structure (SMILES) | IC50 [1] [µM] | IC50 (LNCaP) [µM] | IC50 [2] [µM] | also measured
1 | FC(F)(F)Oc1cccc(Nc2nnnc3ccc(N4CCC(N5CCCCC5)CC4)nc23)c1 | 2.47 | 4.9 | 5.58 | –
2 | CCOc1ccc2nnnc(Nc3cccc(OC(F)(F)F)c3)c2n1 | > 10 | > 100 | > 100 | –
3 | CN1CCC(CNc2ccc3nnnc(Nc4cccc(OC(F)(F)F)c4)c3n2)CC1 | 1.87 | 17.3 | 15.8 | –
4 | FC(F)(F)Oc1cccc(Nc2nnnc3ccc(N4CCC(N5CCCC5)CC4)nc23)c1 | 1.05 | 10.7 | 8.16 | inhibition [3]: Active; Activity (PC-3): inactive; inhibition [4]: Dose-dependent effect; inhibition [5]: Dose-dependent effect
5 | CC(C)(C)OC(=O)N1CCC(CNc2ccc3nnnc(Nc4cccc(OC(F)(F)F)c4)c3n2)CC1 | > 10 | > 100 | > 100 | –
6 | FC(F)(F)Oc1cccc(Nc2nnnc3ccc(NCC4CCNCC4)nc23)c1 | 0.8 | 11.5 | 8.32 | –
7 | CN1CCC(CNc2ccc3ncc(-c4cccc(OC(F)(F)F)c4)n3n2)CC1 [SGI-1776] | – | 6.85 | 4.86 | inhibition [6]: Active; inhibition [7]: Active; inhibition [8]: Active
8 | CC(C)N1CCN(c2ccc3nnnc(Nc4cccc(OC(F)(F)F)c4)c3n2)CC1 | 1.08 | 10.7 | 13.8 | –

The next lines start with results.

Row | IC50 [1] [µM] | IC50 (LNCaP) [µM] | Structure (SMILES) | IC50 [2] [µM] | also measured
9 | 2.02 | – | COc1ccc2nnnc(Nc3cccc(OC(F)(F)F)c3)c2n1 | – | –
10 | 1.31 | – | CC1CCCCN1c1ccc2nnnc(Nc3cccc(OC(F)(F)F)c3)c2n1 (stereo not given) | – | –
11 | > 10 | 8.62 | FC(F)(F)Oc1cccc(Nc2nnnc3ccc(Cl)nc23)c1 | 5.99 | –
12 | > 10 | – | CCCCOc1ccc2nnnc(Nc3cccc(OC(F)(F)F)c3)c2n1 | – | –
13 | 0.6 | 20.3 | CN1CCN(c2ccc3nnnc(Nc4cccc(OC(F)(F)F)c4)c3n2)CC1 | 24 | –
14 | 2.1 | 42.9 | OCCNc1ccc2nnnc(Nc3cccc(OC(F)(F)F)c3)c2n1 | > 100 | –
15 | 1.45 | 31 | FC(F)(F)Oc1cccc(Nc2nnnc3ccc(N4CCOCC4)nc23)c1 | 41 | –
16 | 2.04 | 14.3 | CCN1CCN(c2ccc3nnnc(Nc4cccc(OC(F)(F)F)c4)c3n2)CC1 | 16.9 | –
17 | > 10 | – | CC1CCN(c2ccc3nnnc(Nc4cccc(OC(F)(F)F)c4)c3n2)CC1 | – | –
18 | 0.69 | 8.51 | FC(F)(F)Oc1cccc(Nc2nnnc3ccc(N4CCNCC4)nc23)c1 | 11.5 | –
19 | > 10 | > 100 | FC(F)(F)Oc1cccc(Nc2nnnc3ccc(N4CCCC4)nc23)c1 | > 100 | –
